The record followed here is ChEMBL document CHEMBL1155356, “Design, synthesis, and structure-activity relationship of novel orally efficacious pyrazole/sulfonamide based dihydroquinoline gamma-secretase inhibitors” (Bioorg Med Chem Lett, 2009).

SMILES strings stand for the structures. Values after ≈ are worked out from the molar mass of the structure shown. Where only a bound is given, the exact number is not on record here.

What is called Papp A→B is the apparent permeability from the apical to the basolateral side of a cell layer. In general, solubility refers to the dissolved amount per volume that the medium holds. What is called IC50 is the point on the concentration scale where inhibition reaches its midpoint.

Series [1] concerns Mus musculus. The series can be described thus: Reduction of cortical abeta40 level in FVB mouse at 3 mg/kg, po after 3 hrs. It counts as functional. Also noted: scale not given: the % may be the effect or the level left.
Series [2] in a line: Apparent permeability from apical to basolateral side in MDCK2 cells at 5 uM after 120 mins. The class given is ADME, cell-based, Canis lupus familiaris, MDCK-II. The following applies: dog, MDCK. Summed up:
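Compound at 5 µM in mHBSS pH 7.4 applied to MDCK II cell monolayers for 120 min at 37 °C. Apical and basolateral chambers sampled and analysed by LC/MS/MS.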

The nature of series [3]: Metabolic stability in human liver microsomes at 2 uM after 30 mins in presence of 1 mM UDPGA. It counts as ADME, Microsome. The following applies: read-out: Stability. Summed up:
(§1)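 Glucuronidation stability: 2 µM compound incubated 30 min at 37 °C in phosphate buffer with liver microsomes (0.5 mg protein), 1 mM UDPGA, 100 mM MgCl2 and 25 µg/mL alamethicin. Read-out is percent parent compound remaining. Human or mouse microsomes per line.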

Series [4] in a line: Solubility in HBSS buffer at 20 mM at pH 7.4 after 1 hr. The class given is physicochemical. Summed up: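 20 mM DMSO stocks serially diluted in DMSO, then diluted 1:200 into HBSS pH 7.4. After 1 h incubation, plates read on a solubility scanner.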
The nature of series [5]: (§2) Oxidative metabolic stability in human liver microsomes at 1 uM after 30 mins in presence of 1 mM NADPH. The note with it: liver microsomes, read-out: Stability. The class given is ADME, Microsome. Summed up:
(§3)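 Oxidative stability: compound at 1 µM incubated 30 min at 37 °C in phosphate buffer with liver microsomes (0.5 mg/ml protein) plus 1 mM NADPH. Percent parent remaining reported. Human or mouse microsomes per line.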
For orientation: Liver microsomes are a subcellular fraction often used to study metabolism.

The subject of series [6] is Mus musculus. The series can be described thus: Reduction of cortical abeta40 level in FVB mouse at 30 mg/kg, po after 3 hrs. The class given is functional. Further details: scale not given: the % may be the effect or the level left; call rule not given here.
The nature of series [7]: Metabolic stability in mouse liver microsomes at 2 uM after 30 mins in presence of 1 mM UDPGA. The note with it: read-out: Stability. It counts as ADME, Microsome. Summed up:
as §1

Series [8] in a line: Oxidative metabolic stability in mouse liver microsomes at 1 uM after 30 mins in presence of 1 mM NADPH. The class given is ADME, Microsome. The following applies: for remaining at 0.5 h, 1 µM: liver microsomes, read-out: Stability; for Stability: microsomes, 0.5 h, 1 µM. Summed up: as §3
In another series the target is Gamma-secretase. Description: Inhibition of Gamma-secretase in human IMR-32 cells after 2 hrs by ELISA assay. It counts as cell-based. Summed up: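 γ-Secretase came from IMR-32 cell membranes, and compound was first diluted in DMSO. Reaction at 37 °C was started with MBPC-125 Swedish substrate, run for 2 h, then stopped with SDS. Cleaved substrate was measured by Aβ40-specific ELISA. Values are means of three experiments.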
On the technique in general: In an ELISA, binding on a coated surface is turned into a signal by an enzyme label.

A further series deals with Liver microsomes. Described as §2. The class given is ADME, Microsome. The note with it: microsomes, 0.5 h, 1 µM. Summed up:
as §3

On to `C[C@@H]1c2c[nH]nc2-c2cc(F)ccc2N1S(=O)(=O)c1ccc(Cl)cc1`, for which the Activity is recorded as 7% with Mus musculus [1] and 37% with Mus musculus [6]. Besides, in series [2], the Papp A→B at 2 h, 5 µM was 19.8 ×10⁻⁶ cm/s. In addition, the remaining at 0.5 h, 2 µM in series [3] came out at 77%; in series [7], 91%. Further, the solubility at 1 h in series [4] is greater than 100 µM. The figures for the remaining at 0.5 h, 1 µM in series [5] and in series [8] were 1% and 7%, respectively. Moreover, inhibition on Gamma-secretase was half-maximal at 0.62 nM (IC50).
The molecule `O=S(=O)(c1ccc(C(F)(F)F)cn1)N1c2ccc(F)cc2-c2n[nH]cc2[C@H]1C1CC1` had an Activity in the series with Mus musculus [1] of 43%. Further, in series [2], the apical-to-basolateral permeability (Papp A→B) at 2 h, 5 µM came to 24.9 ×10⁻⁶ cm/s. Besides, the remaining at 0.5 h, 2 µM was 97% in series [3] and 89% in [7]. In series [4], this molecule yielded a solubility at 1 h of 95 µM (≈ 41.6 µg/mL). For the same molecule, the figures for the remaining at 0.5 h, 1 µM in [5] and in [8] were 95% and 83%, respectively. Further, the IC50 on Gamma-secretase was 0.67 nM.
On to `COC(=O)c1ccc2c(c1)N(S(=O)(=O)c1ccc(C(F)(F)F)cc1)C(C1CC1)c1c[nH]nc1-2` (racemic), for which the Stability result (in the series with Liver microsomes; in series [8]) was “Not Active” throughout. This molecule displayed an IC50 at Gamma-secretase of 0.26 nM.
As for `O=S(=O)(c1ccccc1)N1c2ccccc2-c2n[nH]cc2C1C1CC1` (single isomer, unassigned; enantiomer 1), the Stability entry (in the series with Liver microsomes; in series [8]) was “Not Active” each time. Moreover, the IC50 at Gamma-secretase was 4.2 nM.
